Experiment [1] is described as follows: S. cerevisiae growth inhibition in permissive medium (OD615), pilot counter-assay for S. cerevisiae lifespan shortening project, permissive growth control (AID 705;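 active = growth inhibition above 25% in both replicates, a cutoff set 3 SD above the mean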). The following applies: OD615, 24 h, at 10 µM, active compounds read high. Put shortly:
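System: S. cerevisiae with engineered DeaD lifespan system. Medium: SC raffinose/galactose permissive medium. Doses: single compound dose of 10 µM, 0.25% DMSO final. Schedule: 24 h exposure, 30 °C. Measured by: OD615 turbidity read. Read-out: growth inhibition.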

Experiment [2] can be described thus: S. cerevisiae growth inhibition in restrictive medium, OD615, pilot screen, restrictive growth control, yeast lifespan reduction project (AID 706;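 active = growth inhibition above a set limit, 3 SD over mean compound inhibition, in both replicates, cut at about 43% in these data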;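 also: modified DeaD lifespan yeast strain shifted to restrictive glucose medium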). To be noted: OD615, 48 h, at 10 µM, active compounds read high. Put shortly:
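Assay system – genetically modified Saccharomyces cerevisiae, DeaD replicative lifespan assay strain · Medium – CSMM-D glucose medium · Doses – 10 µM compound, 0.25% DMSO · Times – 4 h pre-incubation, 48 h exposure at 30 °C · Signal – optical density at 615 nm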

A short description of experiment [3]: doxorubicin toxicity protection in MRP-1 cells – H69AR cells, CellTiter-Glo, duplicate, MRP-1 activator project, pilot screen (AID 807;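 active = viability increase at or above a cutoff of the median across tested compounds plus 3 SD, cut at about 8.5% in these data, passing the limit was not always enough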;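 also: compound pretreatment 18-22 h then 72 h combined with doxorubicin; 0% = doxorubicin alone and 100% = vehicle without doxorubicin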). The following applies: H69AR viability with doxorubicin, CellTiter-Glo luminescence; at 10 µM; active compounds read high. (In general: In ATP-based viability assays light output follows the ATP content of the culture.)
A short description of experiment [4]: viability of HCT116 without oncogenic beta-catenin – human colon tumor cells, pilot screen (AID 823;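 active = cell viability at or below a set limit in both duplicate runs, the limit being the all-compound median minus 4 SD, cut at about 23% in these data, passing the limit was not always enough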;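 also: 0% = wells killed by 20 µM Hyamine and 100% = untreated DMSO cell wells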). To be noted: HCT116 beta-catenin knockout viability, CellTiter-Glo, 60 h; at 10 µM; active compounds read low.
The nature of experiment [5]: viability of PTEN-null HCT116 cells – cell-based, HCT116 clonal line, CellTiter-Glo, pilot screen (AID 824).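 Also: 0% = 20 µM Hyamine control and 100% = vehicle cell control.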 To be noted: HCT116 PTEN-deleted viability, 60 h, at 10 µM, active compounds read low.
Experiment [6] is described as follows: RAM pathway blockade in budding yeast – dse1pr::URA3 reporter, 5-FOA selection, pilot screen (AID 869;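 active = inhibition over a set limit, the all-compound mean plus 3 SD, in both replicate runs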;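 also: 0% = DMSO wells with no growth and 100% = 10 µM 1-NA-PP1 with full growth; RAM network block rescues cells from 5-FOA so hits raise OD615 growth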). The following applies: S. cerevisiae dse1pr::URA3 5-FOA growth, OD615, 2 d; at 10 µM; active compounds read high; strain carries analog-sensitive mutant Cbk1 kinase.
Experiment [7] in a line: RAM signaling pathway blockade in yeast – S. cerevisiae, Pdr1DBD-CYC8 efflux-inhibited sensitized strain, primary screen (AID 1298;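 active = RAM network inhibition above 8.4% in each of two replicates, 3 SD over the compound average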;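 also: 0% = DMSO untreated cells without growth and 100% = 10 µM 1-NA-PP1 full growth; higher means more yeast growth rescued from 5-FOA killing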). To be noted: S. cerevisiae cbk1-as DSE1-URA3 strain, 5-FOA growth OD615, 2 d; at 50 µM; active compounds read high.

Values without a mark were called inactive. Records with an inconclusive call do not appear. Active and inactive are the calls of the source.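 The calls were made as follows, unless noted: active = viability at or below 27.92% in each of two runs, the all-compound median minus 4 SD; inconclusive = no clear call, values can overlap the other calls; inactive = the rest.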

For orientation: viability means a read-out of living cells in per cent, often relative to untreated cells. The inhibition is the relative decrease from the control value, in per cent.

Turning to `Cc1ccc(C(=O)NCCCCNC(=O)c2ccc(C)o2)o1`, the growth inhibition is -5.8% in experiment [1] and -4.64% in experiment [2]. In addition, the viability increase in experiment [3] was -1.97%. Moreover, the viability in experiment [4] is 106%; in experiment [5] it was 96.3%. In addition, in experiment [6], the inhibition is 3.56%. The RAM network inhibition in experiment [7] is 4.03%.

For `COc1ccc(-n2c(Cc3cccn3C)nnc2SCC(=O)N2CCCC2)cc1`, the growth inhibition in experiment [1] was 11.1%; in experiment [2] it was 49.5% (active). In addition, the viability increase in experiment [3] is -0.77%. In addition, the values for the viability in experiment [4] and in experiment [5] were 96.1% and 98.5%, respectively. In addition, the inhibition in experiment [6] is 0.04%. Besides, in experiment [7], the RAM network inhibition is 0.93%.

For the compound `Cc1ccc(N(CC(O)CN2CCCC2)S(=O)(=O)c2ccccc2)cc1` (stereo not drawn), the growth inhibition in experiment [1] is -1.29%; in experiment [2] it was -3.1%. Besides, the viability increase in experiment [3] is -2.89%. Also, the results for the viability in experiment [4] and in experiment [5] were 94.2% and 91.2%, respectively. Moreover, the inhibition in experiment [6] was -0.105%. Moreover, in experiment [7], the RAM network inhibition was 5.78%.

Turning to `Cn1c(SCC(=O)N2CCCCC2)nc2c([nH]c3ccccc32)c1=O`, the growth inhibition in experiment [1] was -3.83%; in experiment [2] it was -3.68%. Further, the viability increase in experiment [3] was -6.06%. The viability in experiment [4] was 61.4%; in experiment [5], 44%. Also, the inhibition in experiment [6] was 2.85%. The RAM network inhibition in experiment [7] was 4.75%.

As to `COc1ccccc1-n1c2c(cc(C(=O)N3CCC(C)CC3)c1=O)C(=O)CC(C)(C)C2`, the growth inhibition in experiment [1] is -21.2%; in experiment [2] it was -5.49%. The viability increase in experiment [3] is -0.6%. Further, the results for the viability in experiment [4] and in experiment [5] were 101% and 90.7%, respectively. The inhibition in experiment [6] is 0.005%. In experiment [7], the RAM network inhibition is 4.67%.

Regarding `COc1ccccc1N1C(=O)C2CC=CC(C)C2C1=O` (stereo not drawn), the growth inhibition in experiment [1] is -0.615%; in experiment [2] it was 2.32%. For the same compound, in experiment [3], the viability increase was -0.91%. In addition, the viability in experiment [4] is 89.4%; in experiment [5], 94%. Moreover, the inhibition in experiment [6] was 0.52%. Moreover, the RAM network inhibition in experiment [7] is 2.25%.

Regarding `Cc1cc(C)c(S(=O)(=O)N2CCN(CCO)CC2)c(C)c1`, the growth inhibition in experiment [1] is 4.04%; in experiment [2], 10.5%. Besides, the viability increase in experiment [3] was 0.8%. Moreover, the viability is 108% in experiment [4] and 97.4% in experiment [5]. Besides, the inhibition in experiment [6] was 1.64%. In addition, in experiment [7], the RAM network inhibition is 2.45%.

Turning to `Cc1ccc(OCCNC(=O)c2ccccc2N)cc1`, the figures for the growth inhibition in experiment [1] and in experiment [2] were 1.82% and -18.1%, respectively. Also, the viability increase in experiment [3] is -2.73%. Besides, the values for the viability in experiment [4] and in experiment [5] were 103% and 97.6%, respectively. The inhibition in experiment [6] is 0.785%. In experiment [7], the RAM network inhibition was -0.05%.

In the case of `O=C(CCCC(=O)n1cnc2ccccc21)n1cnc2ccccc21`, the figures for the growth inhibition in experiment [1] and in experiment [2] were -3.46% and 4.09%, respectively. Moreover, the viability increase in experiment [3] is -1.98%. Further, the viability was 96.2% in experiment [4] and 92.9% in experiment [5]. Moreover, the inhibition in experiment [6] was 1.08%. Besides, the RAM network inhibition in experiment [7] was 0.98%.

Consider `COc1ccc(OCC(=O)Nc2ccccc2OC)cc1`, for which the results for the growth inhibition in experiment [1] and in experiment [2] were 11.4% and 7.31%, respectively. Besides, in experiment [3], the viability increase was -4.87%. Further, the viability in experiment [4] was 105%; in experiment [5], 101%. Also, the inhibition in experiment [6] is 0.82%. For the same compound, the RAM network inhibition in experiment [7] was -2.32%.

For `Cc1ccc(-c2nn3c(C)nnc3s2)cc1NC(=O)C(C)C`, the results for the growth inhibition in experiment [1] and in experiment [2] were -1.65% and 13.7%, respectively. In experiment [3], the viability increase was -2.89%. The viability was 110% in experiment [4] and 105% in experiment [5]. In experiment [6], the inhibition is 0.965%. Also, the RAM network inhibition in experiment [7] is -0.58%.

With `Nc1c(C(=O)c2ccc(Br)s2)oc2ccccc12`, the growth inhibition in experiment [1] is -9.21%; in experiment [2], -4.51%. Also, the viability increase in experiment [3] was -5.46%. Moreover, the figures for the viability in experiment [4] and in experiment [5] were 88.8% and 88.7%, respectively. In addition, in experiment [6], the inhibition was -0.045%. In experiment [7], the RAM network inhibition was 2.7%.

Take `COc1ccc(-n2c(Cc3cc(=O)[nH]c(=O)[nH]3)nnc2SCC(=O)N2CCCC2)cc1`: the growth inhibition in experiment [1] is -4.92%; in experiment [2], -0.375%. Moreover, in experiment [3], the viability increase is 0.36%. The viability is 101% in experiment [4] and 97.9% in experiment [5]. In addition, the inhibition in experiment [6] was 0.805%. Moreover, in experiment [7], the RAM network inhibition was 0.42%.

Turning to `Cc1c(NC(=O)C2CCN(S(=O)(=O)c3ccccc3)CC2)c(=O)n(-c2ccccc2)n1C`, the growth inhibition was -3.65% in experiment [1] and -4.28% in experiment [2]. For the same compound, in experiment [3], the viability increase is -2.25%. The results for the viability in experiment [4] and in experiment [5] were 96.5% and 88.8%, respectively. For the same compound, the inhibition in experiment [6] was 1.45%. Moreover, in experiment [7], the RAM network inhibition is 6.15%.

Consider `Cc1nc2c3ccccc3n(CC#N)c(=O)n2n1`, for which the growth inhibition was -11.8% in experiment [1] and -5.63% in experiment [2]. Further, the viability increase in experiment [3] is -3.78%. The viability in experiment [4] is 99.9%; in experiment [5], 95.8%. Moreover, the inhibition in experiment [6] is 2.66%. Besides, in experiment [7], the RAM network inhibition is 0.21%.

As for `Cc1nnc(NC(=O)CSc2nnc(Cc3cccn3C)n2C)s1`, the growth inhibition in experiment [1] was -3.1%; in experiment [2], 24.4%. Moreover, in experiment [3], the viability increase is -0.3%. Further, the viability was 98.8% in experiment [4] and 104% in experiment [5]. Also, the inhibition in experiment [6] was 0.91%. Further, the RAM network inhibition in experiment [7] is 1.93%.

For `COc1ccc(-c2nnc(NC(=O)C(C)C)o2)cc1`, the growth inhibition in experiment [1] is 2.56%; in experiment [2] it was 6.86%. Also, the viability increase in experiment [3] was -1.77%. The results for the viability in experiment [4] and in experiment [5] were 103% and 102%, respectively. In addition, the inhibition in experiment [6] was 1.23%. Also, the RAM network inhibition in experiment [7] was 4.26%.

Consider `CCc1ccccc1N1CC23C=CC(O2)C(C(=O)OC)C3C1=O` (stereo not drawn), for which the figures for the growth inhibition in experiment [1] and in experiment [2] were -17.5% and -18.8%, respectively. The viability increase in experiment [3] was -0.91%. Besides, the viability in experiment [4] is 92.7%; in experiment [5] it was 99%. The inhibition in experiment [6] is 0.9%. For the same compound, the RAM network inhibition in experiment [7] is 5.27%.

For the compound `Cc1csc2ncc(C(=O)Nc3ccc4c(c3)OCCO4)c(=O)n12`, the growth inhibition in experiment [1] was -13.1%; in experiment [2] it was -17.3%. Further, the viability increase in experiment [3] is -2.34%. Further, the figures for the viability in experiment [4] and in experiment [5] were 102% and 97.5%, respectively. For the same compound, in experiment [6], the inhibition was 2.96%. The RAM network inhibition in experiment [7] was 6.97%.

Take `CCCCn1c(CN2CCOCC2)nc2c1c(=O)n(C)c(=O)n2C`: the figures for the growth inhibition in experiment [1] and in experiment [2] were -1.51% and -7.03%, respectively. The viability increase in experiment [3] is -1.72%. Also, the viability in experiment [4] was 93.8%; in experiment [5] it was 89.6%. The inhibition in experiment [6] was 0.375%. Further, the RAM network inhibition in experiment [7] was 2.4%.

Regarding `O=C(Cc1c(F)cccc1Cl)c1ccc(O)cc1O`, the growth inhibition in experiment [1] was -10.5%; in experiment [2], -0.825%. Moreover, the viability increase in experiment [3] was -0.88%. Further, the figures for the viability in experiment [4] and in experiment [5] were 99.8% and 100%, respectively. Further, the inhibition in experiment [6] is 0.3%. The RAM network inhibition in experiment [7] was -1.74%.

With `Cc1cc(C)n2nc(SCC(=O)Nc3ccc(F)cc3)nc2n1`, the growth inhibition in experiment [1] is -11.7%; in experiment [2] it was -10.9%. Also, the viability increase in experiment [3] was -1.21%. Moreover, the values for the viability in experiment [4] and in experiment [5] were 111% and 98.5%, respectively. Also, the inhibition in experiment [6] was 2.25%. Also, the RAM network inhibition in experiment [7] is -0.94%.

With `O=C(Nc1sc2c(c1C(=O)O)CCCC2)c1cccs1`, the growth inhibition in experiment [1] is 5.62%; in experiment [2], 15.9%. In addition, in experiment [3], the viability increase is -1.03%. In addition, the viability is 79.5% in experiment [4] and 57% in experiment [5]. Further, the inhibition in experiment [6] is -1.22%. Further, in experiment [7], the RAM network inhibition was -2.15%.

`CCOC(=O)c1ccc(NC(=O)C(C)N2C(=O)c3ccccc3C2=O)cc1` (stereo not drawn): the growth inhibition in experiment [1] is -13.1%; in experiment [2], -21.9%. Also, in experiment [3], the viability increase is 0.15%. Also, the viability is 104% in experiment [4] and 100% in experiment [5]. In addition, in experiment [6], the inhibition was 0.645%. Also, the RAM network inhibition in experiment [7] was 4.7%.

These data come from PubChem BioAssay.
